From ChEMBL document CHEMBL4043285 (J Med Chem, 2018)
Activity calls are given as the source filed them. No cut-off for these calls is given here.

Key:
[1] = Inhibition of Aurk mouse L929sA cells transfected with human Fas assessed as increase in nuclear area after 24 hrs in presence of TNF by Hoechst 33342 staining-based microscopic assay
Method in brief: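 L929sAhFAS cells treated with compound; mean nuclear area is measured and fitted as a sigmoidal dose–response curve.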

[2] = tested on: Mus musculus; assay: Protection against TNF-induced hypothermia in TNF-induced SIRS C57BL/6J mouse model at 50 mg/kg administered via oral gavage treated 1.5 hrs prior to TNF challenge by thermometric analysis; format: functional, organism-based
Method in brief: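 Mice were dosed orally by gavage at 50 mg/kg, 1.5 h before challenge with murine TNF (mTNF).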

[3] = Inhibition of Aurk mouse L929sA cells transfected with human Fas assessed as reduction in cell growth after 24 hrs in presence of TNF by Hoechst 33342 staining-based microscopic assay
Method in brief: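 L929sAhFAS cells exposed to compound; total cell number is counted after 24 h. IC50 is fitted from a dose–response curve of cell growth.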

[4] = tested on: Aurk (Aurora kinase); assay: Inhibition of Aurk in mouse L929sA cells transfected with human Fas assessed as reduction in cell growth at 3 uM after 24 hrs in presence of TNF by Hoechst 33342 staining-based microscopic assay relative to control
[5] = tested on: Aurk (Aurora kinase); assay: Inhibition of Aurk in mouse L929sA cells transfected with human Fas assessed as increase in nuclear area at 3 uM after 24 hrs in presence of TNF by Hoechst 33342 staining-based microscopic assay relative to control; format: cell-based
[6] = biological target: Aurora kinase B (Homo sapiens, UniProt Q96GD4); assay: Inhibition of human recombinant AurKB after 4 hrs by ADP-Glo assay
Chain of Aurora kinase B (Q96GD4 whole entry): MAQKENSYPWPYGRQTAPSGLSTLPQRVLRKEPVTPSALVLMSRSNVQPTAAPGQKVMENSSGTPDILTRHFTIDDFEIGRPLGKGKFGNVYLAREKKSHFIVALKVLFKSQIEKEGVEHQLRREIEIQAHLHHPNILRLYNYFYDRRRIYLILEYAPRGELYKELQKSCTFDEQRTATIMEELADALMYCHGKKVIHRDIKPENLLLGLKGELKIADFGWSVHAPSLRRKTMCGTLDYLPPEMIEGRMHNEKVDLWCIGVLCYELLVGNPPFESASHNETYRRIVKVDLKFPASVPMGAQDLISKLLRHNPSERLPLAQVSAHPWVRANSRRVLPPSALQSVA

[7] = biological target: T1, Aurora kinase A (Homo sapiens, UniProt O14965); assay: Inhibition of human recombinant AurKA after 4 hrs by ADP-Glo assay
T1 sequence (O14965 whole entry): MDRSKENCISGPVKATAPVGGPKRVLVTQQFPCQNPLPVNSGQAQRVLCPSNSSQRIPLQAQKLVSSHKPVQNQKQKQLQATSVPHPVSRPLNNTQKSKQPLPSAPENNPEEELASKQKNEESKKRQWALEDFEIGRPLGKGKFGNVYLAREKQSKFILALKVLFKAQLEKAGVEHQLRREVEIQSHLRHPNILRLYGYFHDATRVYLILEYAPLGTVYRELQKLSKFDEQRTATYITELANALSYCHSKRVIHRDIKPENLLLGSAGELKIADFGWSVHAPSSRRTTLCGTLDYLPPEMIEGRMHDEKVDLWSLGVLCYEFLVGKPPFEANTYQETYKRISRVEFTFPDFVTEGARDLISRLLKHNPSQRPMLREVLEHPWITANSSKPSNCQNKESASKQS

[8] = biological target: T2, Receptor-interacting serine/threonine-protein kinase 1 (Mus musculus) (UniProt Q60855); assay: Inhibition of RIPK1 in mouse L929sA cells transfected with human Fas assessed as inhibition in TNF-induced necroptosis at 3 uM pretreated for 24 hrs followed by TNF and zVAD.fmk addition measured after 3 hrs by Hoechst 33342/propidium iodide staining-based assay relative to control; format: cell-based
T2 sequence (whole entry): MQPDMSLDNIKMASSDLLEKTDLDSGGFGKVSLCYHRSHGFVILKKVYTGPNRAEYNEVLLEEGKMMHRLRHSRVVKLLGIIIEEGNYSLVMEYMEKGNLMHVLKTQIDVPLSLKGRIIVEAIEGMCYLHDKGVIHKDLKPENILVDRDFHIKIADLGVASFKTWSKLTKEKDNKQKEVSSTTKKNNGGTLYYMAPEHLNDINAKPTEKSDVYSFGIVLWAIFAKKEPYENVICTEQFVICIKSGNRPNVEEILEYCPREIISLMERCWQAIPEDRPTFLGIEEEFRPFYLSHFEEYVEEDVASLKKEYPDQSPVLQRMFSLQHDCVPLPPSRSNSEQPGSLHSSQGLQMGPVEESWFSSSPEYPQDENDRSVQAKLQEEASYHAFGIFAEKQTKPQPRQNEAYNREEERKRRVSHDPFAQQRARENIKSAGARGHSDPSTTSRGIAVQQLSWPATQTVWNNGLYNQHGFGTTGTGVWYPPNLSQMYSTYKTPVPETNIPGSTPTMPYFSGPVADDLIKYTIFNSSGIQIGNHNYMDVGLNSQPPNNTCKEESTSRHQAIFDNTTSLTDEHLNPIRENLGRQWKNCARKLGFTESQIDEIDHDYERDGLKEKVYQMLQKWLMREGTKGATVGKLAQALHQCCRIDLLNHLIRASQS

[9] = biological target: T3, Receptor-interacting serine/threonine-protein kinase 1 (Homo sapiens, UniProt Q13546); assay: Inhibition of human recombinant RIPK1 after 4 hrs by ADP-Glo assay
T3 sequence (Q13546 whole entry): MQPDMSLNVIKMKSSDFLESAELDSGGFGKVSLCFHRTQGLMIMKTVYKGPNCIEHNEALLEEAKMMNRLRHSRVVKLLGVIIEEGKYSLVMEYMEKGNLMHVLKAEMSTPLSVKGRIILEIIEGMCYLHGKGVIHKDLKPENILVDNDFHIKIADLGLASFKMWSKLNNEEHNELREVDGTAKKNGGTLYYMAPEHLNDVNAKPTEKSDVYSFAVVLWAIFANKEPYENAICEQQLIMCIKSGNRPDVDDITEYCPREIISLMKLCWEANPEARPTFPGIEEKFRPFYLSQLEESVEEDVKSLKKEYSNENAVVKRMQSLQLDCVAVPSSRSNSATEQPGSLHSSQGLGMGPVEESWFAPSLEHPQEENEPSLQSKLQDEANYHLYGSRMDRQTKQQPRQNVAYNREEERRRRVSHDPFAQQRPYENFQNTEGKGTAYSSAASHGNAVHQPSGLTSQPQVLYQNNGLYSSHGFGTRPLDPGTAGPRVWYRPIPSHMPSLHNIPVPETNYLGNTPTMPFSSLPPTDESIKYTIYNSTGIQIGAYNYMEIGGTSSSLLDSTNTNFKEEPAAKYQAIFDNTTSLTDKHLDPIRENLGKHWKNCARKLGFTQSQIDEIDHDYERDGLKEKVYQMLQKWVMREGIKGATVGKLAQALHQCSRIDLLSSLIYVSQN

[10] = biological target: T2, Receptor-interacting serine/threonine-protein kinase 1 (Mus musculus); assay: Inhibition of RIPK1 in mouse L929sA cells transfected with human Fas assessed as inhibition in TNF-induced necroptosis at 3 uM pretreated for 0.5 hrs followed by TNF and zVAD.fmk addition measured after 3 hrs by Hoechst 33342/propidium iodide staining-based assay relative to control; format: cell-based

SMILES	IC50 [1] [nM]	inhibition at 24 h, 3 µM [5] [%]	IC50 [6] [nM]	IC50 [7] [nM]	IC50 [9] [nM]	Activity [2]	IC50 [3] [nM]	inhibition at 24 h, 3 µM [4] [%]	inhibition [8] [%]	inhibition [10] [%]
Cc1cc(Nc2cc(N3CCOCC3)nc(Nc3ccc(NC(=O)C4CC4)cc3)n2)n[nH]1	> 3000	< 50	853	430	–	Active	> 3000	< 50	–	–
CN1C(=O)NC(Cc2c[nH]c3c(Cl)cccc23)C1=O (stereo not given)	–	–	> 3000	> 3000	–	Active	–	–	–	–
Cc1[nH]nc(Nc2nc(Nc3ccc(NC(=O)C4CCCCC4)cc3)nc(N3CCCCC3)n2)c1C	> 3000	< 50	–	–	–	–	> 3000	< 50	< 50	< 50
Cc1cc(Nc2cc(N3CCCCC3)nc(Nc3ccc(NC(=O)C4CC4)cc3)n2)n[nH]1	> 3000	< 50	959	–	–	inactive	> 3000	< 50	–	–
Cc1[nH]nc(Nc2cc(N3CCCCC3)nc(Nc3ccc(NC(=O)C4CC4)cc3)n2)c1C	> 3000	< 50	–	–	–	–	> 3000	< 50	< 50	< 50
Cc1[nH]nc(Nc2nc(Nc3ccc(NC(=O)C4CCCCC4)cc3)nc(N3CCOCC3)n2)c1C	> 3000	< 50	–	–	–	–	> 3000	< 50	< 50	< 50
Cc1[nH]nc(Nc2cc(N3CCN(C)CC3)nc(Nc3ccc(NC(=O)C4CC4)cc3)n2)c1C	> 3000	< 50	–	–	–	–	> 3000	< 50	< 50	< 50

The next lines start with results.

IC50 [1] [nM]	inhibition at 24 h, 3 µM [5] [%]	IC50 [6] [nM]	IC50 [7] [nM]	IC50 [9] [nM]	SMILES	Activity [2]	IC50 [3] [nM]	inhibition at 24 h, 3 µM [4] [%]	inhibition [8] [%]	inhibition [10] [%]
400	–	229	210	2470	Cc1cc(Nc2nc(Sc3ccc(NC(=O)C4CCCCC4)cc3)nc(N3CCN(C)CC3)n2)n[nH]1	–	330	–	< 50	< 50
> 3000	< 50	1340	293	178	Cc1cc(Nc2cc(N3CCN(C)CC3)nc(Nc3ccc(NC(=O)C4CC4)cc3)n2)n[nH]1	Active	> 3000	< 50	–	–
> 3000	< 50	–	–	–	Cc1[nH]nc(Nc2cc(N3CCN(C)CC3)nc(Sc3ccc(NC(=O)C4CCCCC4)cc3)n2)c1C	–	> 3000	< 50	< 50	< 50
> 3000	< 50	–	–	–	Cc1[nH]nc(Nc2cc(N3CCOCC3)nc(Sc3ccc(NC(=O)C4CCCCC4)cc3)n2)c1C	–	> 3000	< 50	< 50	< 50
> 3000	< 50	–	–	–	Cc1cc(Nc2nc(Nc3ccc(NC(=O)C4CC4)cc3)nc(N3CCCCC3)n2)n[nH]1	–	> 3000	< 50	< 50	< 50
> 3000	< 50	–	–	–	Cc1[nH]nc(Nc2nc(Nc3ccc(NC(=O)C4CC4)cc3)nc(N3CCN(C)CC3)n2)c1C	–	> 3000	< 50	< 50	< 50
> 3000	< 50	–	–	–	Cc1[nH]nc(Nc2cc(N3CCCCC3)nc(Sc3ccc(NC(=O)C4CCCCC4)cc3)n2)c1C	–	> 3000	< 50	< 50	< 50
